Source: PMC9177108 (The Oncologist, 2022)

Tested on: patients with recurrent and metastatic nasopharyngeal carcinoma (RM-NPC)
Test: Antitumor efficacy
Assay type: in vivo, human
Conditions: for time to response: radiologic assessment every 8 weeks
Procedure, shortened: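 Patients with pretreated RM-NPC were randomised to two arms, each evaluated separately (10 per arm). Both arms took test compound 10 mg orally daily: intermittent arm 3 weeks on/1 week off, continuous arm daily on a 4-week cycle. The investigator assessed response by RECIST 1.1. ORR was CR or PR as best overall response. DCR was confirmed CR, confirmed PR or SD lasting ≥4 weeks from randomisation.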

[1] = continuous arm (10 mg p.o. daily, 4-week cycle), n = 10
[2] = intermittent arm (10 mg p.o., 3 weeks on/1 week off), n = 10
[3] = intermittent arm, n = 10, listed as lucitanib

Compound: CNC(=O)c1cccc2cc(Oc3ccnc4cc(OCC5(N)CC5)c(OC)cc34)ccc12 [Lucitanib]
- duration of response (all three responders, both arms): more than 1 year
- time to response (all three responders): observed by the first evaluation
- time to response (all three responders, listed as lucitanib): at the first evaluation
- Best response PR [1]: n = 2 (20%) n (%)
- Response assessment CR [1]: n = 0 (0%) n (%)
- Best response PR (continuous arm (10 mg p.o. daily, 4-week cycle), n = 10, listed as lucitanib): 2 (20) n (%)
- Best response PD (continuous arm, n = 10): 1 (10) n (%)
- Best response SD (continuous arm, n = 10): 7 (70) n (%)
- DCR (continuous arm, n = 10): 90%
- ORR (continuous arm, n = 10): 20%
- Response assessment OTHER (continuous arm, n = 10): n = 0 (0%) n (%)
- median PFS (continuous arm, n = 10, 90% CI 3.5 to NE): 3.73 months
- Best response PR [2]: 1 (10) n (%)
- Response assessment CR [2]: n = 0 (0%) n (%)
- Best response SD (intermittent arm, n = 10): n = 5 (50%) n (%)
- median PFS (intermittent arm, n = 10, 90% CI 1.74 to 7.36): 3.68 months
- Best response PD [3]: 3 (30) n (%)
- Best response SD [3]: 5 (50) n (%)
- DCR [3]: 60%
- ORR [3]: 10%
- sustained response, patients still on treatment (two responders still on treatment at last follow-up): > 3 years
